This is an account of results in ChEMBL document CHEMBL5625188, “Exploring diverse reactive warheads for the design of SARS-CoV-2 main protease inhibitors” (Eur J Med Chem, 2023).

The structures appear in SMILES notation.

For data set [1], the target named is T1, Replicase polyprotein 1ab (Severe acute respiratory syndrome coronavirus 2, UniProt P0DTD1). Put plainly: Inhibition of MPro of SARS CoV-2 BetaCoV/Wuhan/WIV04/2019 preincubated for 30 mins followed by substrate addition measured for 1 hr by FRET assay.
Data set [2] can be described thus: Cytotoxicity against African green monkey Vero cells incubated for 5 days by neutral red uptake assay. The following applies: chlorocebus sabaeus, time 5 day; for CC50: vero, 120 h; for CC50 at 120 h: Vero cells. It is filed as toxicity, cell-based. The method, boiled down:
(§1)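 Vero E6 cells were kept in DMEM with 5% heat-inactivated FBS at 37 °C, 5% CO2, and seeded at 80,000 cells/mL. Neutral red uptake used 40 μg/mL dye for 2–4 h, read at 540 nm. CC50 came from a variable-slope dose-response fit.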

Data set [3] in a line: Cytotoxicity against human Calu-3 cells infected with SARS CoV-2 USA-WA1/2020 clinical isolate assessed as reduction in cell viability incubated for 48 hrs by imaging analysis. The format is toxicity, cell-based.
Data set [4] can be described thus: Cytotoxicity against African green monkey Vero cells. It is filed as toxicity, cell-based. The following applies: chlorocebus sabaeus. The method in brief: as §1
The target of data set [5] is T1, Replicase polyprotein 1ab. Put plainly: Inhibition of SARS-CoV-2 MPro. The method, boiled down: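 FRET substrate was added to 10 μM final. Fluorescence (ex 360, em 460 nm) was followed 1 h at 30 °C. Initial velocities came from linear regression of the first 15 min, giving % inhibition and IC50.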
Data set [6] has as its target T1, Replicase polyprotein 1ab. Nature of the data set: Inhibition of MPro of SARS CoV-2 BetaCoV/Wuhan/WIV04/2019 incubated for 2 hrs in presence of substrate by FRET assay.
The subject of data set [7] is SARS-CoV-2. Nature of the data set: Antiviral activity against SARS CoV-2 USA-WA1/2020 clinical isolate infected in human Calu-3 cells assessed as reduction in viral infection incubated for 48 hrs by imaging analysis. It is filed as functional, organism-based. The following applies: Severe acute respiratory syndrome coronavirus 2, USA-WA1/2020, Calu-3, 48 h.

In general, IC50 refers to the concentration at which inhibition is half-maximal. A word on the CC50: it is the concentration that lowers cell viability or growth by half. As for `C=CS(=O)(=O)N(c1ccc(-c2ccccc2)cc1)[C@@H](C(=O)N[C@@H](C)c1ccccc1)c1cccnc1`, the IC50 in data set [1] is 0.31 µM. The molecule further returned a CC50 in data set [2] of 18.4 µM.
`COc1ccc(/C=C(\C#N)C(=O)N(c2ccc(-c3ccccc3)cc2)[C@@H](C(=O)N[C@@H](C)c2ccccc2)c2cccnc2)cc1` showed a CC50 in data set [2] of over 100 µM. For the same molecule, the CC50 at 48 h in data set [3] is over 100 µM.
Take `C#CC(=O)N(c1ccc(-c2ccccc2)cc1)[C@@H](C(=O)N[C@@H](C)c1ccccc1)c1cccnc1`: in data set [2], the midpoint of cytotoxicity, the CC50 at 120 h, lay at 2.06 µM.
Molecule `C#CCN(c1ccc(-c2ccccc2)cc1)C(C(=O)N[C@@H](C)c1ccccc1)c1cccnc1` (stereo partly drawn) yielded an IC50 in data set [1] of over 20 µM.
In turn, `CCC#CC(=O)N(c1ccc(-c2ccccc2)cc1)C(C(=O)N[C@@H](C)c1ccccc1)c1cccnc1` (stereo partly drawn) showed an IC50 in data set [1] of 1.65 µM. Also, the midpoint of cytotoxicity in data set [2], the CC50 at 120 h, lay at 38.6 µM.
With `C=C(NC(C)=O)C(=O)N(c1ccc(-c2ccccc2)cc1)C(C(=O)N[C@@H](C)c1ccccc1)c1cccnc1` (stereo partly drawn), in data set [1], the IC50 was over 20 µM.
The same measure, in the same setting: then `C[C@H](NC(=O)C(c1cccnc1)N(C(=O)C1(C#N)CCN(C(=O)OC(C)(C)C)CC1)c1ccc(-c2ccccc2)cc1)c1ccccc1` (stereo partly drawn), with over 20 µM; and `C[C@H](NC(=O)C(c1cccnc1)N(C(=O)/C=C/Br)c1ccc(-c2ccccc2)cc1)c1ccccc1` (stereo partly drawn), with over 20 µM.
The same measure, in the same setting: the value for `C=C(C(=O)N(c1ccc(-c2ccccc2)cc1)C(C(=O)N[C@@H](C)c1ccccc1)c1cccnc1)c1ccccc1` (stereo partly drawn) was over 20 µM.
Turning to `C[C@H](NC(=O)[C@H](c1cccnc1)N(C(=O)C#CCCl)c1ccc(-c2ccccc2)cc1)c1ccccc1`, the CC50 in data set [2] amounted to 2.2 µM.
Turning to `C[C@H](NC(=O)[C@H](c1cccnc1)N(C(=O)C#CCC#N)c1ccc(-c2ccccc2)cc1)c1ccccc1`, in data set [1], the IC50 was over 20 µM.
As for `C[C@H](NC(=O)C(c1cccnc1)N(C(=O)/C(C#N)=C/C1CC1)c1ccc(-c2ccccc2)cc1)c1ccccc1` (stereo partly drawn), the IC50 in data set [1] was over 20 µM.
In the case of `C[C@H](NC(=O)C(c1cccnc1)N(C(=O)C(C#N)=C1CCCCC1)c1ccc(-c2ccccc2)cc1)c1ccccc1` (stereo partly drawn), in data set [1], the IC50 is over 20 µM.
Regarding `C/C=C(\C)C(=O)N(c1ccc(-c2ccccc2)cc1)C(C(=O)N[C@@H](C)c1ccccc1)c1cccnc1` (stereo partly drawn), in data set [1], the IC50 is over 20 µM.
As to `C#CCC(=O)N(c1ccc(-c2ccccc2)cc1)C(C(=O)N[C@@H](C)c1ccccc1)c1cccnc1` (stereo partly drawn), half-maximal inhibition in data set [1] (IC50) was put at 4.63 µM.
Molecule `COC(=O)/C=C/C(=O)N(c1ccc(-c2ccccc2)cc1)C(C(=O)N[C@@H](C)c1ccccc1)c1cccnc1` (stereo partly drawn) displayed an IC50 in data set [1] of 3.97 µM. Also, half-maximal cytotoxicity in data set [2] (CC50 at 120 h) was put at 8.9 µM.
The molecule `C=C(Br)C(=O)N(c1ccc(-c2ccccc2)cc1)C(C(=O)N[C@@H](C)c1ccccc1)c1cccnc1` (stereo partly drawn) yielded an IC50 in data set [1] of 4.26 µM. Moreover, the CC50 at 120 h in data set [2] was under 3.9 µM.
Take `C=C(C)C(=O)N(c1ccc(-c2ccccc2)cc1)C(C(=O)N[C@@H](C)c1ccccc1)c1cccnc1` (stereo partly drawn): the concentration for half-maximal inhibition (IC50) in data set [1] is over 20 µM.
On to `C=C(Cl)C(=O)N(c1ccc(-c2ccccc2)cc1)C(C(=O)N[C@@H](C)c1ccccc1)c1cccnc1` (stereo partly drawn), for which the CC50 in data set [4] was under 10 µM.
In data set [1], `C[C@H](NC(=O)C(c1cccnc1)N(C(=O)C#CC(C)(C)O)c1ccc(-c2ccccc2)cc1)c1ccccc1` (stereo partly drawn) had an IC50 of 1.28 µM. Besides, the midpoint of cytotoxicity in data set [2], the CC50 at 120 h, lay at 19.1 µM.
`C[C@H](NC(=O)C(c1cccnc1)N(C(=O)C1=CC(=O)CC1)c1ccc(-c2ccccc2)cc1)c1ccccc1` (stereo partly drawn): the IC50 in data set [1] was over 20 µM.
`C[C@H](NC(=O)C(c1cccnc1)N(C(=O)C#CC1CC1)c1ccc(-c2ccccc2)cc1)c1ccccc1` (stereo partly drawn) registered an IC50 in data set [1] of 0.85 µM. For the same molecule, in data set [2], the CC50 is 102 µM.
Take `CC(C)C#CC(=O)N(c1ccc(-c2ccccc2)cc1)C(C(=O)N[C@@H](C)c1ccccc1)c1cccnc1` (stereo partly drawn): the IC50 in data set [1] turned out to be 4.19 µM.
Consider `CCC(=O)C(=O)N(c1ccc(-c2ccccc2)cc1)C(C(=O)N[C@@H](C)c1ccccc1)c1cccnc1` (stereo partly drawn), for which, in data set [1], the IC50 worked out at 3.81 µM.
For `CC(C)=CC(=O)N(c1ccc(-c2ccccc2)cc1)C(C(=O)N[C@@H](C)c1ccccc1)c1cccnc1` (stereo partly drawn), the IC50 in data set [1] was over 20 µM.
Take `C=CC(=O)N(c1ccc(-c2ccccc2)cc1)C(C(=O)N[C@@H](C)c1ccccc1)c1cccnc1` (stereo partly drawn): the IC50 in data set [5] is over 20 µM.
A word on the Ki: it is the equilibrium dissociation constant of an inhibitor or competing ligand from its target. For orientation: EC50 means the concentration at which the effect is half-maximal. With `C[C@H](NC(=O)[C@@H](c1cccnc1)N(C(=O)C#CCC#N)c1ccc(-c2ccccc2)cc1)c1ccccc1`, in data set [1], half-maximal inhibition (IC50) was put at 0.5 µM. This molecule also registered a CC50 at 120 h in data set [2] of over 100 µM. In addition, the Ki in data set [6] stood at 0.345 µM. The EC50 in data set [7] was 2.92 µM. Also, in data set [3], the CC50 at 48 h is over 100 µM.
In turn, `CC#CC(=O)N(c1ccc(-c2ccccc2)cc1)C(C(=O)N[C@@H](C)c1ccccc1)c1cccnc1` (stereo partly drawn) had a CC50 at 120 h in data set [2] of 18 µM.
On to `C[C@H](NC(=O)C(c1cccnc1)N(C(=O)/C=C/c1ccco1)c1ccc(-c2ccccc2)cc1)c1ccccc1` (stereo partly drawn), for which the IC50 in data set [1] came out at 15.4 µM.
In data set [1], `C[C@H](NC(=O)C(c1cccnc1)N(C(=O)/C=C\I)c1ccc(-c2ccccc2)cc1)c1ccccc1` (stereo partly drawn) had an IC50 of over 20 µM.
For the molecule `C#CC(=O)N(c1ccc(-c2ccccc2)cc1)[C@H](C(=O)N[C@@H](C)c1ccccc1)c1cccnc1`, the CC50 at 120 h in data set [2] stood at 2.8 µM.
`C=CS(=O)(=O)N(c1ccc(-c2ccccc2)cc1)[C@H](C(=O)N[C@@H](C)c1ccccc1)c1cccnc1`: in data set [1], inhibition was half-maximal at 6.49 µM (IC50).
For `CC(=O)/C=C/C(=O)N(c1ccc(-c2ccccc2)cc1)C(C(=O)N[C@@H](C)c1ccccc1)c1cccnc1` (stereo partly drawn), the IC50 in data set [1] was 17 µM.
On the same count and under the same terms, the value for `C=C(F)C(=O)N(c1ccc(-c2ccccc2)cc1)C(C(=O)N[C@@H](C)c1ccccc1)c1cccnc1` (stereo partly drawn) was over 20 µM.
On the same count and under the same terms, then `C[C@H](NC(=O)C(c1cccnc1)N(C(=O)C#CC(C)(C)F)c1ccc(-c2ccccc2)cc1)c1ccccc1` (stereo partly drawn), with over 20 µM.
In data set [1], `C[C@H](NC(=O)C(c1cccnc1)N(C(=O)/C=C/C(=O)O)c1ccc(-c2ccccc2)cc1)c1ccccc1` (stereo partly drawn) had an IC50 of 12.4 µM. The half-maximal cytotoxic concentration (CC50) at 120 h in data set [2] is over 250 µM.
In turn, `C[C@H](NC(=O)C(c1cccnc1)N(C(=O)C1(C#N)CC1)c1ccc(-c2ccccc2)cc1)c1ccccc1` (stereo partly drawn) returned an IC50 in data set [1] of over 20 µM.
For `C[C@H](NC(=O)C(c1cccnc1)N(C(=O)C(=O)N1CCN(C)CC1)c1ccc(-c2ccccc2)cc1)c1ccccc1` (stereo partly drawn), in data set [1], the IC50 is over 20 µM.
`C=C(C(=O)N(c1ccc(-c2ccccc2)cc1)C(C(=O)N[C@@H](C)c1ccccc1)c1cccnc1)C(F)(F)F` (stereo partly drawn): the half-inhibitory concentration (IC50) in data set [1] was determined as 4.36 µM. In data set [2], the CC50 at 120 h is under 3.9 µM.
`C[C@H](NC(=O)C(c1cccnc1)N(C(=O)C1=CCCCC1)c1ccc(-c2ccccc2)cc1)c1ccccc1` (stereo partly drawn) registered an IC50 in data set [1] of over 20 µM.
In turn, `C[C@H](NC(=O)[C@@H](c1cccnc1)N(C(=O)C#CCCl)c1ccc(-c2ccccc2)cc1)c1ccccc1` displayed a CC50 in data set [2] of 2 µM.
As to `C#CCCC(=O)N(c1ccc(-c2ccccc2)cc1)C(C(=O)N[C@@H](C)c1ccccc1)c1cccnc1` (stereo partly drawn), in data set [1], the IC50 was over 20 µM.
The same measure, in the same setting: then `C[C@H](NC(=O)C(c1cccnc1)N(C(=O)C(F)(F)S(=O)(=O)F)c1ccc(-c2ccccc2)cc1)c1ccccc1` (stereo partly drawn), with over 20 µM.
Consider `CC(C)/C=C(\C#N)C(=O)N(c1ccc(-c2ccccc2)cc1)C(C(=O)N[C@@H](C)c1ccccc1)c1cccnc1` (stereo partly drawn), for which the IC50 in data set [1] was over 20 µM.
In data set [1], `C[C@H](NC(=O)C(c1cccnc1)N(C(=O)C1(C#N)CCOCC1)c1ccc(-c2ccccc2)cc1)c1ccccc1` (stereo partly drawn) gave an IC50 of over 20 µM.
As to `CO/C=C/C(=O)N(c1ccc(-c2ccccc2)cc1)C(C(=O)N[C@@H](C)c1ccccc1)c1cccnc1` (stereo partly drawn), the IC50 in data set [1] was over 20 µM.
Molecule `C[C@H](NC(=O)C(c1cccnc1)N(C(=O)/C=C/Cl)c1ccc(-c2ccccc2)cc1)c1ccccc1` (stereo partly drawn) returned an IC50 in data set [1] of over 20 µM.
Molecule `CCC(CC)COC(=O)[C@H](C)N[P@](=O)(OC[C@H]1O[C@@](C#N)(c2ccc3c(N)ncnn23)[C@H](O)[C@@H]1O)Oc1ccccc1` [REMDESIVIR] gave a half-maximal cytotoxic concentration (CC50) at 120 h in data set [2] of over 10 µM. In data set [7], the EC50 came to 0.17 µM. In addition, in data set [3], the CC50 at 48 h was over 10 µM.
